In brackets after ≈: the same amount, converted by molar mass. Activity calls are given as the source filed them. The rule behind the calls is not given here.
Key:
Staphylococcus aureus [1] = test: Antimicrobial activity against methicillin-resistant Staphylococcus aureus HDE288 assessed as concentration required for minimum inhibition of BRP-resistant subpopulation growth by Etest; type: functional
Summary of the method: (§1)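 Etest (manufacturer's method) and population analysis: overnight cultures serially diluted and plated on TSA with increasing oxacillin or BPR, CFU counted after 48 h at 37°C. Colonies from subpopulations growing at high oxacillin or BPR were picked, restreaked on antibiotic-free TSA for three passages, then retested by population analysis.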

Staphylococcus aureus [2] = test: Antimicrobial activity against methicillin-resistant Staphylococcus aureus E2125 by Etest; type: functional; summary of the method: as §1
Staphylococcus aureus [3] = test: Antimicrobial activity against methicillin-resistant Staphylococcus aureus HDE288 by Etest; type: functional; summary of the method: as §1
Staphylococcus aureus [4] = test: Antimicrobial activity against methicillin-resistant Staphylococcus aureus COL by Etest; type: functional; summary of the method: as §1
Staphylococcus aureus [5] = test: Antimicrobial activity against methicillin-resistant Staphylococcus aureus HDE288 assessed as concentration required for minimum inhibition of oxacillin-resistant subpopulation growth by Etest; type: functional; summary of the method: as §1
Staphylococcus aureus [6] = test: Antimicrobial activity against methicillin-resistant Staphylococcus aureus E2125 assessed as concentration required for bacterial subpopulation growth; type: functional; summary of the method: as §1
MecA = target: T1, MecA (Staphylococcus aureus, UniProt Q7DHH4); test: Inhibition of methicillin-resistant Staphylococcus aureus COL PBP2a by competitive assay; design: species or system Staphylococcus aureus subsp. aureus COL
T1 sequence (Q7DHH4 whole entry): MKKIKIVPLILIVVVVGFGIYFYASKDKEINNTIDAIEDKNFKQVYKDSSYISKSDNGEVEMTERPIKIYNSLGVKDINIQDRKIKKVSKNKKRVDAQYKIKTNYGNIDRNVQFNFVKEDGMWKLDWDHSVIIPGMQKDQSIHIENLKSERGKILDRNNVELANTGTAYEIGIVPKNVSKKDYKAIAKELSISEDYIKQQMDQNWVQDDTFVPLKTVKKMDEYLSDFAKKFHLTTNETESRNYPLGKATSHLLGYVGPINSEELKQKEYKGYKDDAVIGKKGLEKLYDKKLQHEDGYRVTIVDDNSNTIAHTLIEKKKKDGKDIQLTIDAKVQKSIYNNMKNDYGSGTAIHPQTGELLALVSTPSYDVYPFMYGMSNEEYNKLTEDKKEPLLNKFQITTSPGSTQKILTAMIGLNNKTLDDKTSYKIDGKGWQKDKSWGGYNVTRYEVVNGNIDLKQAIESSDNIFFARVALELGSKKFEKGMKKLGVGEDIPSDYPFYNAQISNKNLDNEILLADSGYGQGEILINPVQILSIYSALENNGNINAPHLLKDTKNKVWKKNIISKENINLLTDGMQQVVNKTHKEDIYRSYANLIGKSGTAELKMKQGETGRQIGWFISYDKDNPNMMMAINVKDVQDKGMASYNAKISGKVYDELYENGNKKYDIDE
Summary of the method: (§2)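 Purified soluble PBP 2A (mecA expressed in E. coli, 97% pure) at 0.8 µM, preincubated with drug 30 min at 30°C. Then 20 µM Bocillin FL added for 10 min at 37°C, quenched with SDS-PAGE buffer and boiled. Drug range 0.5–20 µM; for IC50, BPR 0.5–200 µM or oxacillin 5–6,000 µM. Curve fitting.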

Staphylococcus aureus [7] = test: Antimicrobial activity against methicillin-resistant Staphylococcus aureus HAR22 assessed as concentration required for minimum inhibition of oxacillin-resistant subpopulation growth by Etest; type: functional; summary of the method: as §1
Staphylococcus aureus [8] = test: Displacement of benzyl-[14C]penicillin from Staphylococcus aureus PBP2 RU130 mutant by in vitro competitive assay; conditions: COL
Summary of the method: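 Membranes from PBP 2 insertional mutant RU130 (Tn551 in transpeptidase domain), late exponential phase, 150 µg protein, preincubated with increasing oxacillin or BPR 10 min at 30°C. Then labelled with 20 µg/ml benzyl[14C]penicillin 10 min at 37°C and stopped with excess unlabelled penicillin in SDS. SDS-PAGE with phosphor screen exposure for 2 weeks.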

Staphylococcus aureus [9] = test: Antimicrobial activity against methicillin-resistant Staphylococcus aureus HAR24 by Etest; type: functional; summary of the method: as §1
Staphylococcus aureus [10] = test: Antimicrobial activity against methicillin-resistant Staphylococcus aureus HU25 assessed as concentration required for bacterial subpopulation growth; type: functional; summary of the method: as §1
Staphylococcus aureus [11] = test: Antimicrobial activity against vancomycin-intermediate Staphylococcus aureus Mu50 by Etest; type: functional
Summary of the method: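 Etest and population analysis: overnight cultures plated on TSA with increasing vancomycin, oxacillin or BPR, CFU counted after 48 h at 37°C. For VRSA strains, vancomycin plates also run with constant 1 µg/ml BPR. Vancomycin Etest read after overnight 37°C incubation on TSA with or without 1 µg/ml BPR.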

[12] = target: T2, MecA (Staphylococcus aureus) (UniProt Q7DHH4); test: Inhibition of methicillin-resistant Staphylococcus aureus COL PBP2a at 10 uM by competitive assay; conditions: Staphylococcus aureus subsp. aureus COL; summary of the method: as §2
T2 sequence (whole entry): T1 sequence (Q7DHH4 whole entry)

Staphylococcus aureus [13] = test: Antimicrobial activity against methicillin-resistant Staphylococcus aureus BK2464 assessed as concentration required for minimum inhibition of BRP-resistant subpopulation growth by Etest; type: functional; summary of the method: as §1
Staphylococcus aureus [14] = test: Antimicrobial activity against methicillin-resistant Staphylococcus aureus BK2464 by Etest; type: functional; summary of the method: as §1
Staphylococcus aureus [15] = test: Antimicrobial activity against methicillin-resistant Staphylococcus aureus BK2529 assessed as concentration required for minimum inhibition of oxacillin-resistant subpopulation growth by Etest; type: functional; summary of the method: as §1
Staphylococcus aureus [16] = test: Antimicrobial activity against methicillin-resistant Staphylococcus aureus HAR22 assessed as concentration required for minimum inhibition of BRP-resistant subpopulation growth; type: functional; summary of the method: as §1
Staphylococcus aureus [17] = test: Antimicrobial activity against methicillin-resistant Staphylococcus aureus HPV107 by Etest; type: functional; summary of the method: as §1
Staphylococcus aureus [18] = test: Antimicrobial activity against methicillin-resistant Staphylococcus aureus COL assessed as concentration required for bacterial subpopulation growth; type: functional; summary of the method: as §1
Staphylococcus aureus [19] = test: Effect on cell wall composition of Staphylococcus aureus COL at 0.4 ug/ml by HPLC method; type: functional, organism-based
Summary of the method: (§3)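 Strain COL was grown in 1-liter cultures at 37°C to OD620 0.4, with or without drug at 0.4 µg/ml in the medium. Peptidoglycan was then purified and analysed by HPLC elution profile.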

Staphylococcus aureus [20] = test: Antimicrobial activity against methicillin-resistant Staphylococcus aureus BK2464 assessed as concentration required for minimum inhibition of oxacillin-resistant subpopulation growth by Etest; type: functional; summary of the method: as §1
Staphylococcus aureus [21] = test: Antimicrobial activity against methicillin-resistant Staphylococcus aureus USA300 assessed as concentration required for minimum inhibition of BRP-resistant subpopulation growth; type: functional; summary of the method: as §1
Staphylococcus aureus [22] = test: Antimicrobial activity against methicillin-resistant Staphylococcus aureus HAR24 assessed as concentration required for minimum inhibition of BRP-resistant subpopulation growth; type: functional; summary of the method: as §1
Staphylococcus aureus [23] = test: Antimicrobial activity against methicillin-resistant Staphylococcus aureus USA300 by Etest; type: functional; summary of the method: as §1
Staphylococcus aureus [24] = test: Antimicrobial activity against methicillin-resistant Staphylococcus aureus HPV107 assessed as concentration required for minimum inhibition of oxacillin-resistant subpopulation growth by Etest; type: functional; summary of the method: as §1
Staphylococcus aureus [25] = test: Antimicrobial activity against methicillin-resistant Staphylococcus aureus E2125 assessed as concentration required for minimum inhibition of oxacillin-resistant subpopulation growth by Etest; type: functional; summary of the method: as §1
Staphylococcus aureus [26] = test: Antimicrobial activity against methicillin-resistant Staphylococcus aureus HAR24 assessed as concentration required for minimum inhibition of oxacillin-resistant subpopulation growth by Etest; type: functional; summary of the method: as §1
Staphylococcus aureus [27] = test: Antimicrobial activity against methicillin-resistant Staphylococcus aureus BK2464 assessed as concentration required for bacterial subpopulation growth; type: functional; summary of the method: as §1
Staphylococcus aureus [28] = test: Effect on cell wall composition of Staphylococcus aureus COL at 0.4 ug/ml after 100 mins by HPLC method; type: functional, organism-based; summary of the method: as §3

## Nc1nc(/C(=N/O)C(=O)N[C@@H]2C(=O)N3C(C(=O)O)=C(/C=C4\CCN([C@@H]5CCNC5)C4=O)CS[C@H]23)ns1 [CEFTOBIPROLE]
Staphylococcus aureus [1]
  Activity: 1.5 µg/mL
Staphylococcus aureus [2]
  MIC: 0.8 µg/mL (≈ 1.5 µM)
Staphylococcus aureus [3]
  MIC: 0.8 µg/mL (≈ 1.5 µM)
Staphylococcus aureus [4]
  MIC: 3 µg/mL (≈ 5.61 µM)
Staphylococcus aureus [5]
  Activity: 1.5 µg/mL
Staphylococcus aureus [6]
  Activity: 6 µg/mL
MecA
  IC50: 3.2 µM
Staphylococcus aureus [7]
  Activity: 0.8 µg/mL
Staphylococcus aureus [8]
  Activity: Active
Staphylococcus aureus [9]
  MIC: 1.5 µg/mL (≈ 2.81 µM)
Staphylococcus aureus [10]
  Activity: 3 µg/mL
Staphylococcus aureus [11]
  MIC: 3 µg/mL (≈ 5.61 µM)
[12]
  inhibition: 66%
Staphylococcus aureus [13]
  Activity: 3 µg/mL
Staphylococcus aureus [14]
  MIC: 1.5 µg/mL (≈ 2.81 µM)
Staphylococcus aureus [15]
  Activity: 1.5 µg/mL
Staphylococcus aureus [16]
  Activity: 3 µg/mL
Staphylococcus aureus [17]
  MIC: 0.8 µg/mL (≈ 1.5 µM)
Staphylococcus aureus [18]
  Activity: 3 µg/mL
Staphylococcus aureus [19]
  Activity: Active
Staphylococcus aureus [20]
  Activity: 1.5 µg/mL
Staphylococcus aureus [21]
  Activity: 0.8 µg/mL
Staphylococcus aureus [22]
  Activity: 3 µg/mL
Staphylococcus aureus [23]
  MIC: 1.5 µg/mL (≈ 2.81 µM)
Staphylococcus aureus [24]
  Activity: 0.8 µg/mL
Staphylococcus aureus [25]
  Activity: 0.8 µg/mL
Staphylococcus aureus [26]
  Activity: 1.5 µg/mL
Staphylococcus aureus [27]
  Activity: 1.5 µg/mL
Staphylococcus aureus [28]
  Activity: inactive
